Consider one compound from ChEMBL document CHEMBL1671864, “First assessment in humans of the safety, tolerability, pharmacokinetics, and ex vivo pharmacodynamic antimalarial activity of the new artemisinin derivative artemisone” (Antimicrob Agents Chemother, 2008).

Format in all cases: ADME, organism-based
Data set [1] can be described thus: Mean residence time in healthy human at 30 mg, po administered as single ascending doses as solution during 10 hrs overnight fasting state. The conditions noted are these: in vivo. The procedure, abridged:
(§1)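 Healthy Caucasian male volunteers, single oral dose with 240 ml water after a 10-h overnight fast. Heparinised venous blood was drawn predose and at 0.25–14 h. Plasma was stored frozen. Parent drug and metabolites M1–M3 were measured by LC/MS-MS (MRM, deuterated internal standard). Noncompartmental analysis gave Cmax observed, t1/2 = 0.693/kel (terminal regression) and MRT = AUMC/AUC. Values are geometric means.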

The nature of data set [2]: AUC in healthy human plasma at 40 mg, po administered as two 20 mg immediate release tablets daily for 3 days during 10 hrs overnight fasting state measured after 1 day. More on the design: time < 10 hr, dose 40 mg, route oral. The procedure, abridged:
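Healthy Caucasian males took 40 mg (2×20-mg IR tablets) or 80 mg (4 tablets) orally daily for 3 days after a 10-h fast. Plasma parent drug was measured by LC/MS-MS from predose to 14 h after the first and third doses. Noncompartmental analysis: AUC by log-linear trapezoid extrapolated via kel, CL/F = dose/AUC, V/F = CL/F÷kel, geometric means.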

A short description of data set [3]: Half life in healthy human plasma at 40 mg, po administered as two 20 mg immediate release tablets daily for 3 days during 10 hrs overnight fasting state measured after 1 day. Put shortly: (§2)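 Healthy Caucasian males took tablets once daily for 3 days with 240 ml water after a 10-h fast. Heparinised blood was drawn predose and at 0.25–14 h after the first and last doses. Plasma parent drug and metabolites M1–M3 were measured by LC/MS-MS (MRM, deuterated internal standard). Noncompartmental analysis gave Cmax observed, t1/2 = 0.693/kel and MRT = AUMC/AUC. Values are geometric means.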

Data set [4] in a line: Apparent volume of distribution with respect to the bioavailability in healthy human at 20 mg, po administered as single ascending doses as solution during 10 hrs overnight fasting state. The conditions noted are these: in vivo, read-out: Vc/F. Put shortly: (§3)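 Single ascending oral doses in healthy Caucasian men, given fasted (10-h overnight) with 240 ml water: 10, 20, 30 or 40 mg as oral solution, or 80 mg as IR tablets. Parent plasma levels by LC/MS-MS over 0.25–14 h. Noncompartmental analysis: kel by terminal-phase least-squares regression, AUC extrapolated to infinity, CL/F = dose/AUC, V/F = CL/F÷kel.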

Data set [5] in a line: Tmax in healthy human plasma at 80 mg, po administered as four 20 mg immediate release tablets daily for 3 days during 10 hrs overnight fasting state measured after 1 day. The procedure, abridged:
(§4)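 Healthy Caucasian men (8 active, 4 placebo per dose) dosed with tablets daily for 3 days after 10-h fast. Lithium-heparin plasma sampled predose and 0.25–14 h after day-1 and day-3 doses, stored frozen. Parent and M1–M3 quantified by LC/MS-MS in positive-ion MRM. Tmax taken directly from observed individual data.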

Data set [6] is described as follows: AUC in healthy human plasma at 10 mg, po administered as single ascending doses as solution during 10 hrs overnight fasting state. More on the design: dose 10 mg, time < 10 hr, route oral. The procedure, abridged: as §3
Data set [7] can be described thus: Mean residence time in healthy human at 80 mg, po administered as four 20 mg immediate release tablets daily for 3 days during 10 hrs overnight fasting state measured after 1 day. As to conditions: in vivo. Put shortly: as §2
Data set [8] in a line: Half life in healthy human plasma at 80 mg, po administered as single immediate release tablets during 10 hrs overnight fasting state. The procedure, abridged: as §1
Data set [9] is described as follows: Tmax in healthy human plasma at 80 mg, po administered as four 20 mg immediate release tablets daily for 3 days during 10 hrs overnight fasting state measured after 3 day. The procedure, abridged: as §4
The nature of data set [10]: Cmax in healthy human plasma at 80 mg, po administered as single immediate release tablets during 10 hrs overnight fasting state. On the set-up: dose 80 mg, route oral. Put shortly: as §1
Data set [11] is described as follows: Cmax in healthy human plasma at 20 mg, po administered as single ascending doses as solution during 10 hrs overnight fasting state. On the set-up: dose 20 mg, route oral. Put shortly: as §1
Data set [12] is described as follows: Apparent volume of distribution with respect to the bioavailability in healthy human at 30 mg, po administered as single ascending doses as solution during 10 hrs overnight fasting state. As to conditions: in vivo, read-out: Vc/F. Put shortly: as §3

For orientation: MRT means a mean duration of stay, worked out from the concentration-time curve. As usually defined, the AUC is the area under the concentration-time curve, a measure of exposure. A higher AUC goes with high exposure. Usually half-life stands for how long it takes for the measured level to halve. Higher therefore signals slow loss. In general, Tmax refers to the time from dosing to the highest level. One may read the Cmax as the highest concentration seen after dosing. In the case of `C[C@H]1[C@H](N2CCS(=O)(=O)CC2)O[C@@H]2O[C@@]3(C)CC[C@H]4[C@H](C)CC[C@@H]1[C@@]24OO3` [ARTEMIFONE], the MRT in data set [1] is 2.29 h; in [7], 3.3 h. Moreover, the AUC at 10 h in [2] is 184 ng·h/mL; in data set [6], 29.5 ng·h/mL. The half-life in data set [3] was 3.36 h; in data set [8], 2.79 h. Besides, the Vd/F in [4] worked out at 19.1 L/kg; in [12], 26.6 L/kg. For the same compound, the Tmax in data set [5] and in data set [9] was 1.5 h throughout. Also, the figures for the Cmax in data set [10] and in data set [11] were 140 ng/mL and 57.3 ng/mL, respectively.
